# According to ChEMBL document CHEMBL1155465, “"Viologen" dendrimers as antiviral agents: the effect of charge number and distance” (J Med Chem, 2010):
# Columns and labels:
# [1] = tested on: Vaccinia virus; test: Antiviral activity against Vaccina virus infected in human E6SM cell assessed as inhibition of virus-induced cytopathicity; format: functional, organism-based; conditions: Orthopoxvirus vaccinia
# [2] = tested on: Human respirovirus 3; test: Antiviral activity against Parainfluenza virus 3 infected in african green monkey Vero cells assessed as inhibition of virus-induced cytopathicity; format: functional, organism-based; conditions: Human respirovirus 3, Vero
# [3] = tested on: Respiratory syncytial virus; test: Antiviral activity against RSV infected in human HeLa cell assessed as inhibition of virus-induced cytopathicity; format: functional, organism-based
# [4] = tested on: Human alphaherpesvirus 1; test: Antiviral activity against TK-deficient acyclovir-resistant HSV1 KOS infected in human E6SM cell assessed as inhibition of virus-induced cytopathicity; format: functional, organism-based; conditions: Human alphaherpesvirus 1, KOS
# [5] = tested on: Human alphaherpesvirus 1; test: Antiviral activity against HSV1 KOS infected in human E6SM cell assessed as inhibition of virus-induced cytopathicity; format: functional, organism-based; conditions: Human alphaherpesvirus 1, KOS
# [6] = tested on: Human alphaherpesvirus 2; test: Antiviral activity against HSV2 G infected in human E6SM cell assessed as inhibition of virus-induced cytopathicity; format: functional, organism-based; conditions: Human alphaherpesvirus 2, strain G
# [7] = Cytotoxicity against human E6SM cells by MTT assay; format: cell-based
# [8] = tested on: Sindbis virus; test: Antiviral activity against Sindbis virus infected in african green monkey Vero cells assessed as inhibition of virus-induced cytopathicity; format: functional, organism-based
# [9] = tested on: Reovirus sp.; test: Antiviral activity against Reovirus infected in african green monkey Vero cells assessed as inhibition of virus-induced cytopathicity; format: functional, organism-based
# [10] = tested on: Vesicular stomatitis virus; test: Antiviral activity against VSV infected in human HeLa cell assessed as inhibition of virus-induced cytopathicity; format: functional, organism-based
# [11] = Cytotoxicity against african green monkey Vero cells by MTT assay; format: cell-based; conditions: chlorocebus sabaeus
# [12] = tested on: Vesicular stomatitis virus; test: Antiviral activity against VSV infected in human E6SM cell assessed as inhibition of virus-induced cytopathicity; format: functional, organism-based
# [13] = tested on: Punta Toro virus; test: Antiviral activity against Punta Toro virus infected in african green monkey Vero cells assessed as inhibition of virus-induced cytopathicity; format: functional, organism-based
# [14] = Cytotoxicity against human HeLa cells by MTT assay; format: cell-based
# [15] = tested on: Human immunodeficiency virus 1; test: Antiviral activity against HIV1 3B infected in human MT4 cells after 5 days by MTT assay; format: functional, organism-based; conditions: Human immunodeficiency virus 1, 3B, MT4, 120 h
# Outline: (§1)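 MT-4 cells in RPMI 1640 with 10% heat-inactivated FCS, 2 mM L-glutamine, 0.1% bicarbonate and gentamicin, seeded at 6 × 10⁵ cells/mL final with virus or mock infection. Viability read by MTT after 5 days at 540 and 690 nm, using the median OD of three wells. CC50 is 50% loss of mock-infected OD540. EC50 is 50% inhibition of virus-induced CPE. SI = CC50/EC50. Mean ± SD of ≥2 experiments.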
# [16] = Cytotoxicity against human MT4 cells after 5 days by MTT assay; format: cell-based; outline: as §1
# [17] = Selectivity index, ratio of CC50 for human MT4 cells to EC50 for HIV1 3B; format: toxicity, cell-based; conditions: read-out: Ratio CC50/EC50; outline: as §1
# [18] = tested on: Human immunodeficiency virus 2; test: Antiviral activity against HIV2 ROD infected in human MT4 cells after 5 days by MTT assay; format: functional, organism-based; conditions: Human immunodeficiency virus 2, ISOLATE ROD, MT4, 120 h; outline: as §1
# [19] = Selectivity index, ratio of CC50 for human PBMC to EC50 for HIV1 3B
# Outline: (§2)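 PBMCs infected with HIV-1 IIIB and cultured with a range of compound concentrations. EC50 is 50% inhibition of supernatant p24 core antigen (ELISA) relative to drug-free culture. CC50 is 50% reduction in cell viability. SI = CC50/EC50. Mean ± SD of ≥2 experiments.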
# [20] = Cytotoxicity against human PBMC after 5 days by MTT assay; format: cell-based; outline: as §2
# [21] = tested on: Human immunodeficiency virus 1; test: Antiviral activity against HIV1 3B infected in human PBMC assessed as inhibition of viral p24 antigen production by ELISA; format: functional, organism-based; conditions: Human immunodeficiency virus 1, 3B; outline: as §2
# [22] = tested on: Simian immunodeficiency virus; test: Antiviral activity against SIV MAC251 infected in human MT4 cells after 5 days by MTT assay; format: functional, organism-based; conditions: MAC251, MT4, 120 h; outline: as §1
# [23] = tested on: Human immunodeficiency virus; test: Antiviral activity against HIV SO6141 infected in human MT4 cells after 5 days by MTT assay; format: functional, organism-based; conditions: Human immunodeficiency virus 1, SO6141, MT4, 120 h; outline: as §1
smiles,measurement,setting,value
O=c1[nH]c(=O)n([C@H]2C[C@H](O)[C@@H](CO)O2)cc1/C=C/Br [BRIVUDINE],EC50,[1],9.6 µg/mL
same,EC50,[2],> 400 µg/mL
same,EC50,[3],> 400 µg/mL
same,EC50,[4],> 400 µg/mL
same,EC50,[5],0.384 µg/mL
same,EC50,[6],80 µg/mL
same,MCC,[7],> 400 µg/mL
same,EC50,[8],> 400 µg/mL
same,EC50,[9],> 400 µg/mL
same,EC50,[10],> 400 µg/mL
same,MCC,[11],> 400 µg/mL
same,EC50,[12],> 400 µg/mL
same,EC50,[13],> 400 µg/mL
same,MCC,[14],> 400 µg/mL
C[n+]1ccc(-c2cc[n+](CBr)cc2)cc1,EC50,[15],> 5.1 µM
same,CC50 at 120 h,[16],5.1 µM
same,selectivity ratio,[17],< 1
same,EC50,[18],> 5.1 µM
NCCC[n+]1ccc(-c2cc[n+](Cc3ccccc3)cc2)cc1,EC50,[15],> 0.9 µM
same,CC50 at 120 h,[16],0.9 µM
same,selectivity ratio,[17],< 1
same,EC50,[18],> 0.9 µM
C[n+]1ccc(-c2cc[n+](C)cc2)cc1,EC50,[15],> 25.2 µM
same,CC50 at 120 h,[16],25.2 µM
same,selectivity ratio,[17],< 1
same,EC50,[18],> 25.2 µM
CC[n+]1ccc(-c2cc[n+](Cc3cc(C[n+]4ccc(-c5cc[n+](CC)cc5)cc4)cc(-[n+]4ccc(-c5cc[n+](-c6cc(C[n+]7ccc(-c8cc[n+](CC)cc8)cc7)cc(C[n+]7ccc(-c8cc[n+](CC)cc8)cc7)c6)cc5)cc4)c3)cc2)cc1.F[P-](F)(F)(F)(F)F.F[P-](F)(F)(F)(F)F.F[P-](F)(F)(F)(F)F.F[P-](F)(F)(F)(F)F.F[P-](F)(F)(F)(F)F.F[P-](F)(F)(F)(F)F.F[P-](F)(F)(F)(F)F.F[P-](F)(F)(F)(F)F.F[P-](F)(F)(F)(F)F.F[P-](F)(F)(F)(F)F,EC50,[1],> 50 µg/mL
same,EC50,[2],> 50 µg/mL
same,EC50,[15],1.01 µM
same,Ratio CC50/EC50,[19],34
same,EC50,[3],50 µg/mL
same,EC50,[4],30 µg/mL
same,EC50,[5],6 µg/mL
same,EC50,[6],50 µg/mL
same,CC50 at 120 h,[20],26.8 µg/mL
same,CC50 at 120 h,[16],> 49 µM
same,EC50,[21],0.79 µg/mL
same,MCC,[7],> 50 µg/mL
same,EC50,[8],> 50 µg/mL
same,EC50,[22],> 49 µM
same,EC50,[23],> 49 µM
same,EC50,[9],> 50 µg/mL
same,EC50,[10],> 50 µg/mL
same,MCC,[11],> 50 µg/mL
same,EC50,[12],> 50 µg/mL
same,selectivity ratio,[17],48.5
same,EC50,[13],> 50 µg/mL
same,MCC,[14],> 50 µg/mL
same,EC50,[18],> 49 µM
C=C[n+]1ccc(-c2cc[n+](Cc3ccccc3)cc2)cc1,EC50,[15],> 2.7 µM
same,CC50 at 120 h,[16],2.7 µM
same,selectivity ratio,[17],< 1
same,EC50,[18],> 2.7 µM
NCCC[n+]1ccc(-c2ccncc2)cc1,EC50,[15],> 346 µM
same,CC50 at 120 h,[16],> 346 µM
same,selectivity ratio,[17],< 1
same,EC50,[18],> 346 µM
NC(=O)c1ncn([C@@H]2O[C@H](CO)[C@@H](O)[C@H]2O)n1 [RIBAVIRIN],EC50,[1],48 µg/mL
same,EC50,[4],> 400 µg/mL
same,EC50,[5],> 400 µg/mL
same,EC50,[6],> 400 µg/mL
same,MCC,[7],> 400 µg/mL
same,EC50,[8],> 400 µg/mL
same,EC50,[9],80 µg/mL
same,EC50,[10],48 µg/mL
same,MCC,[11],> 400 µg/mL
same,EC50,[12],> 400 µg/mL
same,MCC,[14],> 400 µg/mL
NCCC[n+]1ccc(-c2cc[n+](CCCN)cc2)cc1,EC50,[15],> 3.3 µM
same,CC50 at 120 h,[16],3.3 µM
same,selectivity ratio,[17],< 1
same,EC50,[18],> 3.3 µM
C=C[n+]1ccc(-c2cc[n+](C)cc2)cc1,EC50,[15],> 26.1 µM
same,CC50 at 120 h,[16],26.1 µM
same,selectivity ratio,[17],< 1
same,EC50,[18],> 26.1 µM
BrCC[n+]1ccc(-c2cc[n+](CCBr)cc2)cc1,EC50,[15],5.88 µM
same,CC50 at 120 h,[16],20.6 µM
same,EC50,[22],> 20.6 µM
same,selectivity ratio,[17],3.5
same,EC50,[18],> 20.6 µM
CCC[n+]1ccc(-c2ccncc2)cc1,EC50,[15],> 363 µM
same,CC50 at 120 h,[16],> 363 µM
same,selectivity ratio,[17],< 1
same,EC50,[18],> 363 µM
